Test results from ChEMBL document CHEMBL3352570, “ST7612AA1, a thioacetate-ω(γ-lactam carboxamide) derivative selected from a novel generation of oral HDAC inhibitors” (J Med Chem, 2014).

Key:
[1] = biological target: T1, Polyamine deacetylase HDAC10 (Homo sapiens, UniProt Q969S8); experiment: Inhibition of HDAC10 (unknown origin) using fluorogenic tetrapeptide RHKK(Ac) substrate by fluorescence assay
T1 sequence (Q969S8 whole entry): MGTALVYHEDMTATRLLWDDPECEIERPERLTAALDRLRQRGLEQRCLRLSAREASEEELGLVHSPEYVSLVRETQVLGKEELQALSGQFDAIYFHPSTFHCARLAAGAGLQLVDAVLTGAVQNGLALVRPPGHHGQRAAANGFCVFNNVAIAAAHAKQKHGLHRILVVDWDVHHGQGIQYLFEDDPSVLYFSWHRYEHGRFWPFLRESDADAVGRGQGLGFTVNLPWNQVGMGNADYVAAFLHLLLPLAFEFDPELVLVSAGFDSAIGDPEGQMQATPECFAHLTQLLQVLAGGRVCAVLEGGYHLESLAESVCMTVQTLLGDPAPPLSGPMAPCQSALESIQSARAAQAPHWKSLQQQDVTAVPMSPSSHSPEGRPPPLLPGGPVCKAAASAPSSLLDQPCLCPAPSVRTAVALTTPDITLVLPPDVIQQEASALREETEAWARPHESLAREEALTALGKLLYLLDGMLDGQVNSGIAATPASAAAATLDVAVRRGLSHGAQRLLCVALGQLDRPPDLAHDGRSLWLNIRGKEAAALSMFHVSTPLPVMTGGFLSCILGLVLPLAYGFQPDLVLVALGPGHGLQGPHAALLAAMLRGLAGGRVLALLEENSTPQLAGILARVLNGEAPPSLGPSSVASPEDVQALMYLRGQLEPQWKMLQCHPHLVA

[2] = Efflux ratio of permeability from apical to basolateral side to basolateral to apical side of human Caco2 cells; type: ADME, cell-based; conditions: caco-2
In short: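 Caco-2 monolayers; the efflux ratio is flux in the apical-to-basolateral direction over flux in the basolateral-to-apical direction. Means of at least three experiments.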

[3] = biological target: T2, Cholecystokinin receptor type A (Homo sapiens) (UniProt P32238); experiment: Inhibition of human CCK1 at 10 uM by radioligand displacement assay
T2 sequence (whole entry): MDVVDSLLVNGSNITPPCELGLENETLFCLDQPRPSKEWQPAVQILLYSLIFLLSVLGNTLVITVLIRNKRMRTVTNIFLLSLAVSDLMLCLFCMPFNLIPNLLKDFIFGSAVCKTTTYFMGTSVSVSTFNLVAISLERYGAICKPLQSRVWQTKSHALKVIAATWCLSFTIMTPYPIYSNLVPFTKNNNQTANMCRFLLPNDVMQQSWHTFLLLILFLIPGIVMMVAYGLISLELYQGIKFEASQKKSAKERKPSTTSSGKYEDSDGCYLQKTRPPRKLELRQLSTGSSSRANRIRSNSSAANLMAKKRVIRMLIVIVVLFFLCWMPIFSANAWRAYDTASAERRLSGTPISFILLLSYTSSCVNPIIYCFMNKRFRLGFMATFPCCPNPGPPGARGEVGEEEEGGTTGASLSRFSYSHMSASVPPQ
In short: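 Tested at 10⁻⁵ M within a 40-target panel of receptors, ion channels and enzymes. Read-out was percent displacement of a radiolabeled reference ligand.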

- IC50 [1]: 11 nM
- Ratio [2]: 5.2
- inhibition [3]: 45%
SMILES: O=C1CC[C@@H](C(=O)N[C@H](CCCCCS)C(=O)Nc2ccccc2)N1
